Calls of active or inactive are those of the source.
Assays:
[1] = Antipyroptotic activity in PMA-differentiated and LPS-primed human THP1 cells assessed as decrease in ATP-induced pyroptosis measured as LDH activity at 10 uM after 1 hrs by colorimetric assay; type: functional; conditions: THP-1, 1 h
[2] = Cytotoxicity against human HK2 cells assessed as cell viability after 72 hrs by MTT assay; type: cell-based, HK-2; conditions: read-out: TC50
In short: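 MTT viability assay in human renal epithelial HK-2 cells. TC50 defined as molar concentration lowering HK-2 viability by 50%.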

[3] = Antipyroptotic activity in PMA-differentiated and LPS-primed human THP1 cells assessed as decrease in ATP-induced pyroptosis measured as LDH activity after 1 hrs pretreated with 5 mM ATP for 1 hr by colorimetric assay; type: functional, cell-based; conditions: thp-1
In short: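 PMA-differentiated, LPS-primed THP-1 cells pre-treated 1 h with compound (0.001-10 μM), then ATP 5 mM for 1 h. LDH in collected supernatant read colorimetrically; output as decrease of cell death vs vehicle. EC50 taken as concentration giving 50% of maximal possible effect. Mean±SEM of at least four experiments in triplicate.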

[4] = (§1) Antipyroptotic activity in PMA-differentiated and LPS-primed human THP1 cells assessed as decrease in nigericin-induced pyroptosis measured as LDH activity after 1 hrs pretreated with 10 uM nigericin for 1.5 hrs by colorimetric assay; type: functional, cell-based; conditions: thp-1
In short: (§2)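 Differentiated (PMA) and LPS-primed THP-1 cells received compound at 0.001-10 μM 1 h ahead of nigericin (10 μM, 1.5 h). Supernatant LDH activity measured by colorimetric assay, expressed as decrease of cell death vs vehicle alone; pEC50 derived from concentration-response curves. Mean±SEM, ≥4 experiments in triplicate.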

THP-1 = assay: as §1; type: functional, cell-based; in short: as §2
[5] = cysteamine reactivity assessed as second-order reaction rate constant in PBS at pH 7.4 and […] by DTNB spectrophotometric assay
[6] = target: NACHT, LRR and PYD domains-containing protein 3 (Homo sapiens) (UniProt Q96P20); assay: Inhibition of recombinant NLRP3-ATPase (unknown origin) assessed as hydrolysis of ATP at 10 uM
Chain of NACHT, LRR and PYD domains-containing protein 3 (Homo sapiens) (Q96P20 whole entry, the tested form may be a part): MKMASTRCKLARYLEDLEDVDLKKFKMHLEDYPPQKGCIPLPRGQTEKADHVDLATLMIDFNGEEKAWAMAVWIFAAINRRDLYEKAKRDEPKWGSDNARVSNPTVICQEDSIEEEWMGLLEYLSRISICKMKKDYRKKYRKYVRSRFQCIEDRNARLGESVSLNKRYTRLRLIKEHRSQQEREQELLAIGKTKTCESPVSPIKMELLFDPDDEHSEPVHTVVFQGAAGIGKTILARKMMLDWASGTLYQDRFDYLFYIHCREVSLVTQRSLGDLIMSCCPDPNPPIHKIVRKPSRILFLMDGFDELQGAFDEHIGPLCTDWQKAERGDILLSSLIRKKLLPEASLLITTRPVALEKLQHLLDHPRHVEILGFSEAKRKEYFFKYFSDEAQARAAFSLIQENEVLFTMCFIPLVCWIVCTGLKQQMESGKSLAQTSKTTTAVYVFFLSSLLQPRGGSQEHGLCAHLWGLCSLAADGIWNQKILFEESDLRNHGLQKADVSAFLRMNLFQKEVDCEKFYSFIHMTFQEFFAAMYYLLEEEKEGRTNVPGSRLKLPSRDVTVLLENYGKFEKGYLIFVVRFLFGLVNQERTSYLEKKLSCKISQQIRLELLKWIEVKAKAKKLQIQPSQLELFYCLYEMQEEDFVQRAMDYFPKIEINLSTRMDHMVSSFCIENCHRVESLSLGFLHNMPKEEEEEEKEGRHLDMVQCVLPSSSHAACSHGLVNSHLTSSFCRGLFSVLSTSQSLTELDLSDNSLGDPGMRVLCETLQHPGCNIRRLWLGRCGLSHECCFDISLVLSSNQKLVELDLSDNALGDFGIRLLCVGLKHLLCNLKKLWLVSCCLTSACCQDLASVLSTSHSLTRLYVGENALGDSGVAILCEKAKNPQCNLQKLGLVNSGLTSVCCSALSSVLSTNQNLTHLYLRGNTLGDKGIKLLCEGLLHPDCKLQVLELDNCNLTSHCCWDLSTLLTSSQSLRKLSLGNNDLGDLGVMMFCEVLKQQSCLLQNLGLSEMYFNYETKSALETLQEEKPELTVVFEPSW
In short: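 Recombinant NLRP3 (0.01 μg) pre-incubated 15 min with compound (10 μM); ATP 250 μM then added and incubated 1 h at 37 °C. ATP hydrolysis quantified as Pi content by colorimetric phosphate detection. Expressed as % inhibition vs vehicle; mean±SEM of ≥3 experiments in duplicate.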

[7] = Activation of Keap1-Nrf2 pathway in human THP1 cells assessed as NFE2L2 marker gene expression level at 10 uM after 2 hrs by RT-PCR analysis; type: functional, cell-based; conditions: THP-1
[8] = Activation of KIea[1/Nrf2 pathway in human THP1 cells assessed as HMOX1 marker gene expression level at 10 uM after 2 hrs by RT-PCR analysis; type: functional, cell-based; conditions: THP-1
Caspase-1 (Homo sapiens) [9] = target: T1, Caspase-1 (Homo sapiens) (UniProt P29466); assay: Inhibition of caspase 1 (unknown origin) using N-acetyl-Tyr-Val-Ala-Asp-para-nitroanilide substrate assessed as rate of para-nitroanilide release after 15 to 60 mins preincubation by spectrophotometric assay
T1 sequence (whole entry): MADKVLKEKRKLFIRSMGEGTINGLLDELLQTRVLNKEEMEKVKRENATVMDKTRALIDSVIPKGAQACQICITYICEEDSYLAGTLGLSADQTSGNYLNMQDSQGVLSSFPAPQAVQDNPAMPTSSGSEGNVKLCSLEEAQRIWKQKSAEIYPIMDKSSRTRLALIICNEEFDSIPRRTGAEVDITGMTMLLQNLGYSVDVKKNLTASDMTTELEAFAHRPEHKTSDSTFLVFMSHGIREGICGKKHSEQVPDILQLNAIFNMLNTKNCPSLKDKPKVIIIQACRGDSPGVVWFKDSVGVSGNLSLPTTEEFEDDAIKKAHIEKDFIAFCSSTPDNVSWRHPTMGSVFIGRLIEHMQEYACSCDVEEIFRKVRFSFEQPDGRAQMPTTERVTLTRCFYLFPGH
In short: (§3)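 Caspase-1 from THP-1 cell cultures (50 U) pre-incubated 15-60 min with compound at 0.01-10 μM, then activity followed continuously by pNA release from Ac-YVAD-pNA (200 μM; 1 h) at 405 nm. kobs at each concentration used to obtain kinact (irreversible first-order rate) and Ki = k-1/k1.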

Caspase-1 (Homo sapiens) [10] = target: T1, Caspase-1 (Homo sapiens); assay: Inhibition of caspase 1 (unknown origin) using N-acetyl-Tyr-Val-Ala-Asp-para-nitroanilide substrate assessed as rate of para-nitroanilide release at 0.01 to 10 uM by spectrophotometric assay; conditions: TDE = time-dependent effect; in short: as §3
Caspase-1 (Homo sapiens) [11] = target: T1, Caspase-1 (Homo sapiens); assay: (§4) Inhibition of caspase 1 (unknown origin) using N-acetyl-Tyr-Val-Ala-Asp-para-nitroanilide substrate assessed as rate of para-nitroanilide release by spectrophotometric assay; in short: as §3
Caspase-1 = target: T2, Caspase-1 (Homo sapiens, UniProt P29466); assay: as §4; in short: as §3
T2 sequence (P29466 whole entry): T1 sequence (whole entry)

Caspase-1 (Homo sapiens) [12] = target: T1, Caspase-1 (Homo sapiens); assay: Inhibition of caspase 1 (unknown origin) using N-acetyl-Tyr-Val-Ala-Asp-para-nitroanilide substrate assessed as rate of para-nitroanilide release at 10 uM by spectrophotometric assay
In short: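 Caspase-1 enzyme from THP-1 cultures (50 U) pre-incubated 15 min with compound (10 μM) in reaction buffer at 37 °C. Ac-YVAD-pNA substrate (200 μM) added; pNA release monitored continuously at 405 nm over 1 h. Reported as % inhibition vs vehicle; mean±SEM, ≥3 experiments in duplicate.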

Structure (SMILES)	inhibition at 10 µM [1]	CC50 at 72 h [2]	other results
C=C(C(=O)OCC)C(O)c1ccccc1F (configuration not stated)	82.3%	25.4 µM	pEC50 [3]: 6.8; pEC50 [4]: 6.6; inhibition (THP-1): Dose-dependent effect
C=C(C#N)C(O)c1c(Cl)cccc1Cl (configuration not stated)	51.5%	16.3 µM	–
C=C(C(=O)OCC)C(O)c1ccccn1 (configuration not stated)	54.3%	53.4 µM	–
C=C(C(=O)OCC)C(O)c1c(Cl)cccc1Cl (configuration not stated)	76.6%	45.2 µM	–
C=C(C(=O)OCC)C(O)c1ccccc1[N+](=O)[O-] (configuration not stated)	63.7%	7.8 µM	pEC50 [3]: 6.5; pEC50 [4]: 6.7; inhibition (THP-1): Dose-dependent effect
C=C(C(=O)OCC)C(O)c1ccc(Cl)cc1Cl (configuration not stated)	72.4%	70.5 µM	–
C=C(C(=O)OCC)C(O)c1cc(Cl)cc(Cl)c1 (configuration not stated)	78.4%	18.8 µM	–
C=C(C(=O)OCC)C(C)O (configuration not stated)	59.6%	22.5 µM	–
C=C(C#N)C(O)c1ccc(Cl)cc1Cl (configuration not stated)	14.1%	36.4 µM	–
C=C(C(=O)OCC)C(O)c1ccccc1Br (configuration not stated)	53.7%	55.9 µM	–
C=C(C#N)C(O)c1ccccc1F (configuration not stated)	30.5%	12.9 µM	–
C=C(C#N)C(O)c1ccccc1Br (configuration not stated)	81.3%	21.8 µM	–
CCOC(=O)/C(=C\c1ccccc1)C(O)c1ccccc1Cl (configuration not stated)	52.5%	> 100 µM	k2 [5]: 0.588 M⁻¹ s⁻¹
C=C(C#N)C(O)c1ccccc1[N+](=O)[O-] (configuration not stated)	97.9%	3.6 µM	–
CCOC(=O)C(C)C(O)c1ccccc1Cl (configuration not stated)	1.6%	75.5 µM	–
C=C(C(=O)OCC)C(O)c1cccc(Cl)c1 (configuration not stated)	44.8%	28.9 µM	–
C=C(C(=O)NCCC)C(O)c1ccccc1Cl (configuration not stated)	31.2%	83.5 µM	k2 [5]: 0.126 M⁻¹ s⁻¹
C=C(C(=O)OCC)C(O)c1ccccc1Cl (configuration not stated)	75.1%	67 µM	pEC50 [3]: 6.9; pEC50 [4]: 6.8; inhibition (THP-1): Dose-dependent effect; inhibition [6]: 51.8%; Activity [7]: Active; Activity [8]: Active; inhibition (Caspase-1 (Homo sapiens) [9]): Dose-dependent effect; inhibition (Caspase-1 (Homo sapiens) [10]): tde; Kinact (Caspase-1 (Homo sapiens) [11]): 3.2 s⁻¹; Ki (Caspase-1): 9.6 µM; k2 [5]: 0.866 M⁻¹ s⁻¹
C=C(C(=O)OCC)C(OCCC(=O)OCC)c1c(Cl)cccc1Cl (configuration not stated)	68.8%	> 100 µM	pEC50 [3]: 6.9; pEC50 [4]: 6.9; inhibition (THP-1): Dose-dependent effect

Structure (SMILES)	inhibition at 10 µM [1]	CC50 at 72 h [2]	other results
C=C(C(=O)OCC)C(OCCC(=O)OCC)c1ccccc1Cl (configuration not stated)	58.3%	> 100 µM	–
CCOC(=O)/C(=C\I)C(O)c1ccccc1Cl (configuration not stated)	17.6%	5.9 µM	–
C/C=C(\C(=O)OCC)C(O)c1ccccc1Cl (configuration not stated)	36.2%	80.1 µM	pEC50 [3]: 7; pEC50 [4]: 6.3; inhibition (THP-1): Dose-dependent effect; inhibition (Caspase-1 (Homo sapiens) [12]): 25.4%; inhibition [6]: 23.3%; k2 [5]: 0.126 M⁻¹ s⁻¹
C=C(C(=O)OCC)C(O)c1ccccc1OC (configuration not stated)	26.8%	45.8 µM	k2 [5]: 0.423 M⁻¹ s⁻¹
C=C(C(=O)OCC)C(O)c1ccccc1 (configuration not stated)	45.8%	64.5 µM	k2 [5]: 0.524 M⁻¹ s⁻¹
CCOC(=O)/C(=C/I)C(O)c1ccccc1Cl (configuration not stated)	5.1%	6.4 µM	–
C=C1C(=O)O[C@@H]2C3O[C@]3(C)CC/C=C(\C)CC[C@@H]12 (some centres not stated)	100%	20.1 µM	pEC50 [3]: 6.9; pEC50 [4]: 6.3; inhibition (THP-1): Dose-dependent effect; inhibition [6]: 25.9%; inhibition (Caspase-1 (Homo sapiens) [9]): Dose-dependent effect; inhibition (Caspase-1 (Homo sapiens) [10]): tde; Kinact (Caspase-1 (Homo sapiens) [11]): 4 s⁻¹; Ki (Caspase-1): 10.6 µM; k2 [5]: 47.9 M⁻¹ s⁻¹
C=C(C(=O)OCC)C(OCCC(=O)OCC)c1ccc(Cl)cc1Cl (configuration not stated)	43.9%	> 100 µM	pEC50 [3]: 7.1; pEC50 [4]: 6.7; inhibition (THP-1): Dose-dependent effect
C=C(C#N)C(O)c1ccccc1Cl (configuration not stated)	83%	11.6 µM	inhibition (Caspase-1 (Homo sapiens) [12]): 36.2%; inhibition [6]: 80.5%; k2 [5]: 0.777 M⁻¹ s⁻¹
C=C(C(=O)OCC)C(O)c1ccc(Cl)cc1 (configuration not stated)	50.5%	34.9 µM	–
C=C(C#N)C(O)c1ccccn1 (configuration not stated)	52.7%	20.5 µM	–
C=C(C(=O)OCC)C(O)C1CCCCC1 (configuration not stated)	64.3%	> 100 µM	–
C=C(C(=O)CC)C(O)c1ccccc1Cl (configuration not stated)	12.1%	1.9 µM	k2 [5]: 7.16 M⁻¹ s⁻¹
C=C(C(=O)OCC)C(O)c1ccccc1C (configuration not stated)	37.8%	56.7 µM	–
C=C(C#N)C(O)c1ccccc1 (configuration not stated)	54.1%	22.3 µM	–
C=C(C#N)C(O)c1cccc2ccccc12 (configuration not stated)	53.5%	10.1 µM	–
C/C=C(/C(=O)OCC)C(O)c1ccccc1Cl (configuration not stated)	31.8%	73.8 µM	pEC50 [3]: 6.9; pEC50 [4]: 6.8; inhibition (THP-1): Dose-dependent effect
CCOC(=O)/C(=C/c1ccccc1)C(O)c1ccccc1Cl (configuration not stated)	55.5%	> 100 µM	–
C=C(C(=O)O)C(O)c1ccccc1Cl (configuration not stated)	42%	> 100 µM	inhibition [6]: 80.2%; k2 [5]: 0.117 M⁻¹ s⁻¹

— ChEMBL document CHEMBL3351787, “Electrophilic warhead-based design of compounds preventing NLRP3 inflammasome-dependent pyroptosis” (J Med Chem, 2014)
